The text below walks through data of publication PMC2532710 (Nucleic Acids Research, 2008).

For series [1], the system named is HJ substrate. Description: 2-AP fluorescence quenching, HJ substrate. The settings on record: center of both HJ and replication forks. Format: binding. In outline:
(§1)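 Substrates were annealed from oligos (boiled 5 min, slow-cooled), gel-purified on native 12% PAGE and quantified spectrophotometrically. After ≥10 min equilibration, emission was read at 330–430 nm (excitation 315 nm). Adenine-substituted spectra were subtracted, and fold decrease at 370 nm was taken versus no peptide.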

A further series deals with HJ-4AP1. Description: 2-AP fluorescence titration of additional peptides, HJ-4AP1. The settings on record: 0.2 μM substrate, pH 7.8, 100 mM NaCl, 1.6% DMSO; peptide dimer 0.05-6.4 μM. Format: binding. In outline: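 Test peptides (C-terminal amides, dissolved in DMSO) titrated as dimers at 0.05, 0.2, 0.8, 3.2 and 6.4 μM into 0.2 μM 2-AP-labelled HJ in 20 mM Tris-HCl pH 7.8, 100 mM NaCl, 1 mM EDTA, 1.6% DMSO at 24°C. Equilibrated ≥3 min with stirring. Excitation 315 nm, emission 365–375 nm. Adenine-substituted junction spectrum subtracted.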

Series [2] relates to protein-free HJ DNA. The following applies: cited from earlier work.
For another series, the system named is RecG helicase. The settings on record: cited from earlier work.
In another series the test system is RuvABC complex. The settings on record: cited from earlier work.
Another series deals with human RAD54 protein. The following applies: cited from earlier work.
In series [3] the test system is replication fork substrates. The settings on record: ref K. Kepple, Ph.D. Thesis, 2006; cited from earlier work.
Series [4] deals with replication fork substrate. Description: 2-AP fluorescence quenching, replication fork. The format is binding. The settings on record: 2-AP fluorescence-based solution assay. In outline:
as §1

Series [5] concerns the target T1, (WRWYCR)2 (synthetic).
T1 chain: WRWYCR
Description: EMSA.

For another series, the target named is T2, RecG (Escherichia coli, UniProt P24230 1-693).
T2 sequence: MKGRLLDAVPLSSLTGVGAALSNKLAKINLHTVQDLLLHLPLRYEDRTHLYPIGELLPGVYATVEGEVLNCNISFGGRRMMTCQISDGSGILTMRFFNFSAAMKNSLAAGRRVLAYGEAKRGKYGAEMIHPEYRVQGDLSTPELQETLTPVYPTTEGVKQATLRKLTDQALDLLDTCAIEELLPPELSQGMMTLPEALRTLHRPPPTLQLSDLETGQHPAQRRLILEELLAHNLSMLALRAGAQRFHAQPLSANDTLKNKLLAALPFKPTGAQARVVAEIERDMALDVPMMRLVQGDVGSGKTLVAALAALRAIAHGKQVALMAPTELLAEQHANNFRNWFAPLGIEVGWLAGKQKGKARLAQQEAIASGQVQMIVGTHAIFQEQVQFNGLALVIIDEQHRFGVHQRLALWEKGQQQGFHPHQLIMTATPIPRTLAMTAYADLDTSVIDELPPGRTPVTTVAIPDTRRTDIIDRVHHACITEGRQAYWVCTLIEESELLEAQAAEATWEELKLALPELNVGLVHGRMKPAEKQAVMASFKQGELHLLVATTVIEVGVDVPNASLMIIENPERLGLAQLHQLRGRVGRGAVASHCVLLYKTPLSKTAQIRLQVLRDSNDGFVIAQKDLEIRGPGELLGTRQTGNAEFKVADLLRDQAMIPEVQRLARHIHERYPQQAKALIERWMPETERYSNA
Description: EMSA.

Series [6] has as its target T1, (WRWYCR)2. Description: 2-AP fluorescence quenching.
For series [7], the target named is T1, (WRWYCR)2. Description: 2-AP fluorescence quenching.
A further series addresses T3, (KWWCRW)2 (synthetic).
T3 chain: KWWCRW
Description: 2-AP fluorescence quenching.

The next series addresses T4, WKHYNY (synthetic).
T4 chain: WKHYNY
Nature of the series: 2-AP fluorescence quenching.

For series [8], the target named is protein-free HJ DNA. Nature of the series: peptide/RecG band shift assay on HJ. The format is binding. The following applies: 50 ng nonspecific dsDNA; data not shown.
Series [9] concerns HJ substrate. Nature of the series: dissociation from HJ. Format: binding.
The test system of series [10] is central thymine bases of HJ. The settings on record: bound to HJ; cited from earlier work.
A further series concerns flayed duplex DNA. The settings on record: cited from earlier work.

(KWWCRW)2 (disulfide): the “quenching of 2-AP in the center of HJ and replication forks” value with HJ substrate [1] was “quench the fluorescence of 2-AP bases”. Moreover, the “2-AP quenching / interaction with 4AP1 in HJ” value in the series on HJ-4AP1 was “interacts with 4AP1 in the HJ substrate”. In addition, the “binding to free HJ DNA” value in the series with protein-free HJ DNA [2] is on record as “bind specifically to free HJ DNA”. Besides, the “potency relative to (WRWYCR)2” value in the series with protein-free HJ DNA [2] (data not shown) is on record as “nearly as potent as (WRWYCR)2”. Moreover, the “binding to protein-free junctions” value with protein-free HJ DNA [2] (gel shift and footprinting assays, data not shown) is on record as “binds to protein-free junctions”. Also, in the series on RecG helicase, the “inhibition of unwinding of branched DNA substrates by RecG” value was “inhibit unwinding of branched DNA substrates”. Also, the “inhibition of HJ resolution by RuvABC” value in the series with RuvABC complex is “inhibit”. Further, the IC50 with RuvABC complex (read-out: IC50, RuvABC) was roughly 50 nM. Moreover, in the series on human RAD54 protein, the “inhibition of D-loop unwinding activity” value is given as “inhibit the D-loop unwinding activity”. Moreover, the “binding to replication forks by band shift” value in series [3] is listed as “unable to detect binding”.
On to WRWYCR, for which the “binding to replication fork-like substrates” value in series [4] was “bind to replication fork-like substrates”.
Same read-out and setting: the same measure for KWWCRW: “bind to replication fork-like substrates”.

B1: HJ (oligos 1-4) (structured_DNA)
DNA 1: CGCGGTACGGCCGGAAGCCTGCTTTTTTATACAAGCTTAACTCCC
DNA 2: GGGAGTTAAGCTTGTATAAATGAGGTACTGTTAGGAATTCTCCAAGTGACTACGG
DNA 3: CCGTAGTCACTTGGAGAATTCCTAACAGTACCTCATTTATACCTGCAGCCGACGC
DNA 4: GCGTCGGCTGCAGGTATAAAAAAGCAGGCTTCCGGCCGTACCGCG
As for B1, in the series with (WRWYCR)2 [5], the Kd was 12.5 nM. Moreover, the binding result with RecG is reported as “binds”.

B2: Fork-4AP2 (complete fork) (structured_DNA)
DNA 1: CGCGGTACGGCCGGAAGCCTGGTTTACAATGCAAGCTTGACTGGCAGCCC
DNA 2: GCGTCGAGTCGGCTGCAGAGGTATAAAACCAGGCTTCCGGCCGTACCGCG
DNA 3: GGGCTGCCAGTCAAGCTTGCATTGT
DNA 4: TATACCTCTGCAGCCGACTCGACGC
modifications: one A of strand 4 is 2-aminopurine (AP2; underline lost)
With B2, in the series with (WRWYCR)2 [6], the Kd turned out to be 63.5 ± 12 nM. For the same molecule, in the series with (WRWYCR)2 [7], the binding signal was 2 fold quenching (max).

B3: HJ-4AP1 (structured_DNA)
DNA 1: CGCGGTACGGCCGGAAGCCTGGTTTACAATGCAAGCTTGACTGGCAGCCC
DNA 2: GGGCTGCCAGTCAAGCTTGCATTGTTGGAGGTACTGTTAGGAATTCTCCAAGTGACTCGG
DNA 3: CCGAGTCACTTGGAGAATTCCTAACAGTACCTCCATATACCTCTGCAGCCGACTCGACGC
DNA 4: GCGTCGAGTCGGCTGCAGAGGTATAAAACCAGGCTTCCGGCCGTACCGCG
modifications: one A of strand 4 is 2-aminopurine (AP1; underline lost)
With B3, the binding result with (KWWCRW)2 is on record as “binds”; with WKHYNY it was “no binding”.

B4: HJ-4AP2 (structured_DNA)
DNA 1: CGCGGTACGGCCGGAAGCCTGGTTTACAATGCAAGCTTGACTGGCAGCCC
DNA 2: GGGCTGCCAGTCAAGCTTGCATTGTTGGAGGTACTGTTAGGAATTCTCCAAGTGACTCGG
DNA 3: CCGAGTCACTTGGAGAATTCCTAACAGTACCTCCATATACCTCTGCAGCCGACTCGACGC
DNA 4: GCGTCGAGTCGGCTGCAGAGGTATAAAACCAGGCTTCCGGCCGTACCGCG
modifications: one A near junction center of strand 4 is 2-aminopurine (AP2; underline lost)
In the case of B4, in the series with (WRWYCR)2 [6], the Kd came out at 14.3 ± 3.2 nM.

B5: Lag-4AP2 (lagging strand fork) (structured_DNA)
DNA 1: CGCGGTACGGCCGGAAGCCTGGTTTACAATGCAAGCTTGACTGGCAGCCC
DNA 2: GCGTCGAGTCGGCTGCAGAGGTATAAAACCAGGCTTCCGGCCGTACCGCG
DNA 3: TATACCTCTGCAGCCGACTCGACGC
modifications: one A of strand 4 is 2-aminopurine (AP2; underline lost)
For the molecule B5, the Kd in the series with (WRWYCR)2 [6] was found to be 79.2 ± 17.3 nM.

B6: Flayed-4AP2 (structured_DNA)
DNA 1: CGCGGTACGGCCGGAAGCCTGGTTTACAATGCAAGCTTGACTGGCAGCCC
DNA 2: GCGTCGAGTCGGCTGCAGAGGTATAAAACCAGGCTTCCGGCCGTACCGCG
modifications: one A of strand 4 is 2-aminopurine (AP2; underline lost)
Molecule B6 showed a Kd in the series with (WRWYCR)2 [6] of 628 ± 107 nM.

B7: Lead-4AP2 (leading strand fork) (structured_DNA)
DNA 1: CGCGGTACGGCCGGAAGCCTGGTTTACAATGCAAGCTTGACTGGCAGCCC
DNA 2: GCGTCGAGTCGGCTGCAGAGGTATAAAACCAGGCTTCCGGCCGTACCGCG
DNA 3: GGGCTGCCAGTCAAGCTTGCATTGT
modifications: one A of strand 4 is 2-aminopurine (AP2; underline lost)
In the series with (WRWYCR)2 [6], B7 returned a Kd of 132 ± 32.8 nM.
In the series with (WRWYCR)2 [6], GCGTCGAGTCGGCTGCAGAGGTATAAAACCAGGCTTCCGGCCGTACCGCG (ssDNA, one A is 2-aminopurine (AP2; underline lost)) [Oligo (strand 4 AP2)] registered a Kd of 731 ± 134 nM.

B8: RecG: monomeric RecG helicase of Escherichia coli (protein, UniProt P24230 1-693, looked up)
ATP-dependent DNA helicase …: MKGRLLDAVPLSSLTGVGAALSNKLAKINLHTVQDLLLHLPLRYEDRTHLYPIGELLPGVYATVEGEVLNCNISFGGRRMMTCQISDGSGILTMRFFNFSAAMKNSLAAGRRVLAYGEAKRGKYGAEMIHPEYRVQGDLSTPELQETLTPVYPTTEGVKQATLRKLTDQALDLLDTCAIEELLPPELSQGMMTLPEALRTLHRPPPTLQLSDLETGQHPAQRRLILEELLAHNLSMLALRAGAQRFHAQPLSANDTLKNKLLAALPFKPTGAQARVVAEIERDMALDVPMMRLVQGDVGSGKTLVAALAALRAIAHGKQVALMAPTELLAEQHANNFRNWFAPLGIEVGWLAGKQKGKARLAQQEAIASGQVQMIVGTHAIFQEQVQFNGLALVIIDEQHRFGVHQRLALWEKGQQQGFHPHQLIMTATPIPRTLAMTAYADLDTSVIDELPPGRTPVTTVAIPDTRRTDIIDRVHHACITEGRQAYWVCTLIEESELLEAQAAEATWEELKLALPELNVGLVHGRMKPAEKQAVMASFKQGELHLLVATTVIEVGVDVPNASLMIIENPERLGLAQLHQLRGRVGRGAVASHCVLLYKTPLSKTAQIRLQVLRDSNDGFVIAQKDLEIRGPGELLGTRQTGNAEFKVADLLRDQAMIPEVQRLARHIHERYPQQAKALIERWMPETERYSNA
Consider B8, for which the “Kd of RecG by gel mobility shift relative to peptide” value at protein-free HJ DNA [8] is on record as “very similar”. For the same molecule, the “time for half of bound RecG to dissociate” value in the series on HJ substrate [9] (0.02 μM RecG, 1 nM labeled HJ, 0.2 μM unlabeled HJ, 4°C) is reported as 25 min. Further, the “dissociation faster than peptide complex” value with HJ substrate [9] (RecG/HJ vs (WRWYCR)2/HJ) was roughly 2 X. The “increase in KMnO4 sensitivity of central thymine bases” value in series [10] is listed as roughly 2 fold. In addition, the “fold lower affinity for flayed DNA than HJ” value in the series on flayed duplex DNA was no more than 100 fold.

The term IC50 denotes the concentration at which inhibition is half-maximal. The term Kd denotes the equilibrium constant for the complex coming apart.
